ChEMBL document CHEMBL2401701, “Notable difference in anti-HIV activity of integrase inhibitors as a consequence of geometric and enantiomeric configurations” (Bioorg Med Chem Lett, 2013)
Each block holds one compound with its values, some of them ahead of it. Activity calls are given as the source filed them. The calls are words filed in the database; no cut-off is given here.

Tests used:
CYP2D6 [1] = biological target: T1, CYP2D6 (Homo sapiens, UniProt P10635); experiment: Activity at CYP2D6 in human liver microsomes using dextromethorphan as substrate at 12.5 uM preincubated for 3 mins prior to NADPH addition by HPLC-UV analysis relative to control; format: ADME, Microsome; settings: probe dextromethorphan, read-out: Activity
Summary of the method: (§1)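 Pooled mixed-gender human liver microsomes in 100 mM potassium phosphate (pH 7.4) with 5 mM MgCl₂, probe substrate at its Km-based level, and test compound. Final volume 100 µL. Preincubated 3 min at 37 °C, then started with 2 mM NADPH (final). Metabolite was read by HPLC-UV: 6β-hydroxytestosterone at 254 nm, 4-hydroxytriazolam at 260 nm, dextrorphan at 278 nm. Activity is given as % of control (100%), mean ± SD of three.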

CYP3A4 [2] = biological target: T2, CYP3A4 (Homo sapiens, UniProt P08684); experiment: Activity at CYP3A4 in human liver microsomes using triazolam as substrate at 50 uM preincubated for 3 mins prior to NADPH addition by HPLC-UV analysis relative to control; format: ADME, Microsome; settings: probe triazolam, read-out: Activity; summary of the method: as §1
CYP2D6 [3] = biological target: T1, CYP2D6; experiment: Activity at CYP2D6 in human liver microsomes using dextromethorphan as substrate at 50 uM preincubated for 3 mins prior to NADPH addition by HPLC-UV analysis relative to control; format: ADME, Microsome; settings: probe dextromethorphan, read-out: Activity; summary of the method: as §1
[4] = Cytotoxicity against human MAGI cells by MTS assay; format: cell-based
CYP3A4 [5] = biological target: T2, CYP3A4; experiment: Activity at CYP3A4 in human liver microsomes using triazolam as substrate at 12.5 uM preincubated for 3 mins prior to NADPH addition by HPLC-UV analysis relative to control; format: ADME, Microsome; settings: probe triazolam, read-out: Activity; summary of the method: as §1
[6] = Half life in human liver microsomes at 50 uM preincubated for 3 mins prior to NADPH addition measured after 60 mins by HPLC analysis; format: ADME, Microsome
Summary of the method: (§2)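 Pooled mixed-gender human liver microsomes (0.5 mg/mL protein) were incubated with 2 mM NADPH, 0.5 U/mL G-6-P-DH, 5 mM MgCl₂ and 5 mM G-6-P in 100 mM potassium phosphate pH 7.4. After 3 min preincubation at 37 °C, NADPH was added to start the reaction, which ran 60 min. Samples taken at 0, 15, 30, 45 and 60 min were quenched with ice-cold acetonitrile, then run on reversed-phase C18 HPLC (phosphate pH 6.5/acetonitrile gradient) with UV at 360 nm. Data are mean ± SD of three.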

CYP3A4 [7] = biological target: T2, CYP3A4; experiment: Activity at CYP3A4 in human liver microsomes using testosterone as substrate at 12.5 uM preincubated for 3 mins prior to NADPH addition by HPLC-UV analysis relative to control; format: ADME, Microsome; settings: probe testosterone, read-out: Activity; summary of the method: as §1
[8] = tested on: Human immunodeficiency virus 1; experiment: Antiviral activity against Human immunodeficiency virus 1 NL4-3 infected in human MAGI cells after 6 days by beta-galactosidase reporter gene assay; format: functional, organism-based; settings: Human immunodeficiency virus 1, NL4-3, MAGI, 144 h
Summary of the method: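 MAGI cells carrying an LTR-β-galactosidase reporter were infected with HIV-1 in the presence of compound. After 6 days post-infection, cells were lysed and β-galactosidase activity was read by chemiluminescence. Values are means of three determinations.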

Liver microsomes [9] = experiment: Metabolic stability in human liver microsomes assessed as retention time of metabolite at 50 uM by HPLC-UV analysis; format: ADME, Microsome; summary of the method: as §2
CYP2D6 [10] = biological target: T1, CYP2D6; experiment: Activity at CYP2D6 in human liver microsomes using dextromethorphan as substrate at 25 uM preincubated for 3 mins prior to NADPH addition by HPLC-UV analysis relative to control; format: ADME, Microsome; settings: probe dextromethorphan, read-out: Activity; summary of the method: as §1
Liver microsomes [11] = experiment: Metabolic stability in human liver microsomes assessed as retention time of parent compound at 50 uM by HPLC-UV analysis; format: ADME, Microsome; summary of the method: as §2
CYP3A4 [12] = biological target: T2, CYP3A4; experiment: Activity at CYP3A4 in human liver microsomes using triazolam as substrate at 25 uM preincubated for 3 mins prior to NADPH addition by HPLC-UV analysis relative to control; format: ADME, Microsome; settings: probe triazolam, read-out: Activity; summary of the method: as §1
CYP3A4 [13] = biological target: T2, CYP3A4; experiment: Activity at CYP3A4 in human liver microsomes using testosterone as substrate at 25 uM preincubated for 3 mins prior to NADPH addition by HPLC-UV analysis relative to control; format: ADME, Microsome; settings: probe testosterone, read-out: Activity; summary of the method: as §1
[14] = biological target: Human immunodeficiency virus type 1 integrase (Human immunodeficiency virus 1) (UniProt Q7ZJM1); experiment: (§3) Inhibition of HIV-1 integrase strand transfer activity after 1 hr by ELISA
Summary of the method: (§4)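 DNA substrate (20 nM final), serially diluted compound, and recombinant HIV-1 integrase were combined in 20 mM HEPES pH 7.5, 10 mM MgCl₂, 5% PEG, 0.1 mg/mL BSA, 5 mM DTT. The mix was moved to streptavidin plates for 1 h at room temperature, then washed with NaOH/NaCl/EDTA and Tris-EDTA. Detection antibody was applied for 1 h at 37 °C, followed by TMB for 10 min and absorbance at 450 nm.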

[15] = biological target: Human immunodeficiency virus type 1 integrase (Human immunodeficiency virus 1, UniProt Q7ZJM1); experiment: as §3; summary of the method: as §4
Human immunodeficiency virus type 1 integrase, sequence (Q7ZJM1 whole entry): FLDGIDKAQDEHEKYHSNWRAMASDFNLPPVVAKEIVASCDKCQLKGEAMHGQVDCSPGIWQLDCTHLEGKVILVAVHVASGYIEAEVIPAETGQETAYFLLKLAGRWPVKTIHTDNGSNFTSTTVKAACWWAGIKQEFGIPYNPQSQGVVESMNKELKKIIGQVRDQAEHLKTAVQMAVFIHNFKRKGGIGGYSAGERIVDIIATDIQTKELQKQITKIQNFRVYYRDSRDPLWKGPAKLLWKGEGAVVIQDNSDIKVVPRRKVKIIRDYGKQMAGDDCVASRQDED

T1 sequence (P10635 whole entry): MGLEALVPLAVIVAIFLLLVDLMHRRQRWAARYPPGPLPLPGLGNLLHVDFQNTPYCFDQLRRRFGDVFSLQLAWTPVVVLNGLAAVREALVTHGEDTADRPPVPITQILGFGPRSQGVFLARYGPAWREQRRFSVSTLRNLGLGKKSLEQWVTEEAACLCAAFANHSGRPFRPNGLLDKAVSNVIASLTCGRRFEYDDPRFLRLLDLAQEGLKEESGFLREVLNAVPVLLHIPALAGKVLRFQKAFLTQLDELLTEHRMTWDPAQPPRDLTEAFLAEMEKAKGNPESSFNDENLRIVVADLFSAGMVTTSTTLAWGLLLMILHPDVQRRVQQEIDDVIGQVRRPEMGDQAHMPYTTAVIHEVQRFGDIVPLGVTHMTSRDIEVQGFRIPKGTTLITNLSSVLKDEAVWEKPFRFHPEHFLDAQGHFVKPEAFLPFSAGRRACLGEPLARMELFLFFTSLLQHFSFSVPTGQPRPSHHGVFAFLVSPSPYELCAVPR
T2 sequence (P08684 whole entry): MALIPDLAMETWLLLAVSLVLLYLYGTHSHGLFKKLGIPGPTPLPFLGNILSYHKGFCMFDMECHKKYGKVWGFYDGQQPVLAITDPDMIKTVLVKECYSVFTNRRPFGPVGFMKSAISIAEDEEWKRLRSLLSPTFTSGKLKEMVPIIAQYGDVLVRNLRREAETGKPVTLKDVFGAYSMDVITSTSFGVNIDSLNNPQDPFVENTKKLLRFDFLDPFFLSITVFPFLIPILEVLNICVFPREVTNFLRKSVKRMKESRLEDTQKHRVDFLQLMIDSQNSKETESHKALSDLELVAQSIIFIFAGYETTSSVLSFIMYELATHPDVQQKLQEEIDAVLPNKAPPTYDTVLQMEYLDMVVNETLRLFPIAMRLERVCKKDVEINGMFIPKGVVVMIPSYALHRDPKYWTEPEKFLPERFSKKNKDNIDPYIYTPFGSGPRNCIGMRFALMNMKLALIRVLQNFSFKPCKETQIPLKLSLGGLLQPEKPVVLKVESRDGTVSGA
Human immunodeficiency virus type 1 integrase (Human immunodeficiency virus 1), sequence (Q7ZJM1 as listed by the source): as the sequence (Q7ZJM1 whole entry) above

activity at 12.5 µM (CYP2D6 [1]): 86%
activity at 50 µM (CYP3A4 [2]): 100%
activity at 50 µM (CYP2D6 [3]): 87%
activity at 12.5 µM (CYP3A4 [5]): 124%
half-life at 50 µM [6]: 2 h
activity at 12.5 µM (CYP3A4 [7]): 109%
EC50 [8]: 25.1 nM
EC90 [8]: 415 nM
Retention_time (Liver microsomes [9]): 9.1 min
activity at 25 µM (CYP2D6 [10]): 87%
Retention_time (Liver microsomes [11]): 10.48 min
activity at 25 µM (CYP3A4 [12]): 98%
activity at 25 µM (CYP3A4 [13]): 97%
SMILES: O=C(/C=C(\O)c1cc(Cc2ccc(F)cc2F)cn(Cc2ccccc2F)c1=O)C(=O)N[C@H]1CCC[C@@H]1O
CC50 [4]: 40400 nM

EC50 [8]: 42.2 nM
EC90 [8]: 871 nM
SMILES: O=C(/C=C(\O)c1cc(Cc2ccc(F)cc2F)cn(Cc2ccccc2F)c1=O)C(=O)N[C@@H]1CCC[C@H]1O
CC50 [4]: 137000 nM

inhibition [14]: inactive
SMILES: O=C(/C=C(\O)c1cc(Cc2ccc(F)cc2F)cn(Cc2ccccc2F)c1=O)C(=O)N[C@@H]1CCC[C@@H]1O (racemic)

IC50 [15]: 48 nM
SMILES: O=C(/C=C(\O)c1cc(Cc2ccc(F)cc2F)cn(Cc2ccccc2F)c1=O)C(=O)N[C@@H]1CCC[C@H]1O (racemic)
